KCNK9 inh = KCNK9 potassium channel inhibitors, primary screen, HEK293 cells, thallium flux; Potassium channel subfamily K member 9 (Homo sapiens), Q9NPC2; FluxOR thallium flux fluorescence; active compounds read low; B-score at 10 µM; 310,000 compounds, 1.2% hits; AID 488922, 2010;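 active = ratio B-score over 3 SD below the library mean, with starting fluorescence within 5 SD of its mean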;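 note: negative B-score means less thallium flux so channel inhibition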
Target sequence (Q9NPC2 whole entry, looked up): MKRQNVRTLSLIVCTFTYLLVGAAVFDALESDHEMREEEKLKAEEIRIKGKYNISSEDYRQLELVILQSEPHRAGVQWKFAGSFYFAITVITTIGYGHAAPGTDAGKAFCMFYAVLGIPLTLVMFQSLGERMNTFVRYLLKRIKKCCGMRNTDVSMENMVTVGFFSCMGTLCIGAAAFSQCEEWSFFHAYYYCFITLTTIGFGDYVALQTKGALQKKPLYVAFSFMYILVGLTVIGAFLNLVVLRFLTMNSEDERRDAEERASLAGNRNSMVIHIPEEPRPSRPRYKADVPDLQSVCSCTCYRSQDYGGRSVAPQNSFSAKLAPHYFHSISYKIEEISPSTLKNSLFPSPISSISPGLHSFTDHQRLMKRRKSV
hERG rescue = hERG rescue from dofetilide block, primary screen, cell-based, CHO-hERG, FluxOR thallium flux, dofetilide IC70 | Voltage-gated inwardly rectifying potassium channel KCNH2 (Homo sapiens), Q12809 | dofetilide IC70 present | activation (rescue from dofetilide block), less the hit threshold, % at 10 µM | 310,000 compounds, 0.51% hits | AID 1511, 2009;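 active = activation above the mean of controls blocked by dofetilide plus 5 SD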;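 note: thallium influx through hERG after potassium depolarization seen as dye fluorescence rise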
KCNQ1 inh = inhibitors of human KCNQ1 channel, primary screen, cell-based, thallium flux, high-throughput; Potassium voltage-gated channel subfamily KQT member 1 (Homo sapiens), P51787; CHO-K1 KCNQ1, FluxOR thallium flux fluorescence; active compounds read high; B-score at 10 µM; 310,000 compounds, 1.3% hits;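 active = compounds whose thallium flux B-score, printed positive for inhibition, exceeds three library SD while starting fluorescence stays within three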;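 note: channel opened by potassium depolarization with thallium stimulus after 20 min compound exposure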
KCNK3 block = human KCNK3 channel inhibitors, primary screen, CHO cells, FluxOR thallium flux, B-score; Potassium channel subfamily K member 3 (Homo sapiens), O14649; FluxOR fluorescence; active compounds read low; B-score at 10 µM; 340,000 compounds, 0.84% hits;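 active = B-score under library mean minus 4 SD, starting fluorescence ratio at most library mean plus 5 SD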;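 note: more negative B-score means stronger inhibition of thallium flux through KCNK3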
Target sequence (O14649 whole entry, looked up): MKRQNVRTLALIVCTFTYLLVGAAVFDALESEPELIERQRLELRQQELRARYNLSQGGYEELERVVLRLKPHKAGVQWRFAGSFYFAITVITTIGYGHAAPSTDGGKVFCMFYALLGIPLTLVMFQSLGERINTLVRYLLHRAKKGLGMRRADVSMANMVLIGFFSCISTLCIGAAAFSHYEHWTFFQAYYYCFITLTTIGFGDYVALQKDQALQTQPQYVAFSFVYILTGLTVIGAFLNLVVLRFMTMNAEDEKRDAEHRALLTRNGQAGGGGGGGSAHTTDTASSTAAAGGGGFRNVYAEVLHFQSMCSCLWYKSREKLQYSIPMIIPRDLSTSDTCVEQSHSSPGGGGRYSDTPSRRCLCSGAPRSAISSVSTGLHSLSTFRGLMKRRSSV
KCNQ1 pot = potentiators or activators of KCNQ1 channel, primary screen, cell-based, thallium flux, high-throughput; Potassium voltage-gated channel subfamily KQT member 1 (Homo sapiens), P51787; CHO-K1 KCNQ1, thallium flux FluxOR fluorescence; active compounds read high; B-score at 10 µM; 310,000 compounds, 0.35% hits;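 active = fluorescence ratio B-score, a plate-corrected score, at least three library SD, with initial intensity B-score within 5 SD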
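assay system = CHO-K1 cells stably expressing KCNQ1 | medium = assay buffer, equal DMSO in all wells | timing = 37 °C overnight plating, 90-min dark dye load, 20-min compound pretreatment | measured by = kinetic FluxOR thallium fluorescence, 10-s 1-Hz baseline, 110-s post-stimulus read | measure = fluorescence change relative to baseline, converted to B score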
KCC2 mod = KCC2 cotransporter modulators, thallium flux, primary screen, cell-based, HEK293 KCC2, FluoZin-2 fluorescence, MLSMR. AID 1456, 2008. 190,000 compounds, 2.2% hits. Solute carrier family 12 member 5 (Homo sapiens), Q9H2X9. B-score of Tl+ flux slope (higher = more flux/activation; lower = inhibition) at 10 µM. KCC2 cells, thallium flux FluoZin-2 fluorescence;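 active = thallium flux slope and its plate-corrected score both differing from the plate sample mean at a set confidence after two filtering rounds, in either direction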;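 note: slope of fluorescence scaled to starting intensity during 10 to 20 s after thallium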
KCC2 sec1 = KCC2 modulators in sodium-free buffer, confirmation, cell-based, HEK293 KCC2, thallium flux, secondary assay. shares compounds with KCC2 mod. 3,700 compounds, 15% hits. normalised thallium flux (F/F0 slope) at 10 µM. FluoZin2 fluorescence; active compounds read high;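 active = thallium flux slope above the same plate's solvent-only control mean plus 3 SD; inconclusive = the two replicate wells disagree; inactive = no significant difference from solvent-only control wells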
KCC2 bumet counter = thallium flux persisting under bumetanide in KCC2 cells, confirmation, counter-screen for KCC2 modulator project, cell-based, HEK293 KCC2, FluoZin2, secondary assay 3; normalized thallium flux at 10 µM; HEK293-KCC2 + bumetanide/ouabain; active compounds read high; 3,700 compounds, 49% hits; shares compounds with KCC2 mod;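 active = thallium entry rate above the same plate's blocked-transporter control wells by more than 3 SD; inconclusive = the two repeat wells disagree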;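 note: raw slope of fluorescence over initial fluorescence between 10 and 20 s after thallium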
KCC2 secondary2 = KCC2 modulators without ouabain present, confirmation, cell-based, HEK293 KCC2, thallium flux, FluoZin2, secondary assay 2. shares compounds with KCC2 mod. thallium flux FluoZin2 fluorescence; actives lie on both sides; F/F0 rise rate, 10–20 s post-thallium. normalized thallium flux at 10 µM. 3,700 compounds, 23% hits;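 active = thallium flux slope more than 3 SD above or below the plate's solvent-only control mean, mostly below; inconclusive = the two repeat wells disagreed; inactive = no significant shift from solvent-only controls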;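 note: raw slope with 0.1% DMSO as baseline and bumetanide as block control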
HEK293 Tl flux = thallium flux modulation in parental HEK cells, confirmation, counter-screen for KCC2 modulator project, cell-based, counterscreen 1 | shares compounds with KCC2 mod | 3,700 compounds, 46% hits | AID 1716, 2009 | HEK293 parental cells, thallium flux FluoZin2, ouabain; baseline-ratio fluorescence slope, 10–20 s after thallium | thallium flux rate (normalised fluorescence) at 10 µM;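 active = thallium flux rate significantly above the same plate's solvent-only control wells, beyond their mean plus 3 SD; inconclusive = the two replicate wells gave conflicting results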
KCC2 ouabain = KCC2 inhibitors and activators, ouabain retest, confirmation, HEK-KCC2 cells | shares compounds with KCC2 mod | HEK293-KCC2, thallium flux FluoZin2 fluorescence; bidirectional: low = inhibitor, high = activator | raw Tl+ flux slope (below DMSO = inhibition, above = activation) at 10 µM | 3,700 compounds, 48% hits | AID 1717, 2009;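 active = thallium flux slope beyond 3 SD from same-plate DMSO control mean in most replicates, usually higher, sometimes lower; inconclusive = repeat tests gave conflicting results; inactive = no significant difference from controls in most replicates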;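 note: slope of initial-normalized fluorescence between seconds 10 and 20 after thallium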
HEK293 Tl flux2 = native HEK Tl+ uptake effects, second counter-screen – HEK cells, counterscreen 2, counter-screen for KCC2 modulator project, confirmation. 3,700 compounds, 33% hits. thallium flux slope at 10 µM. HEK293 parental, thallium flux FluoZin-2 fluorescence slope. shares compounds with KCC2 mod. AID 1718, 2009;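 active = thallium flux slope above the same plate's solvent-control mean plus 3 SD in both duplicate wells; inconclusive = duplicate wells that disagreed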;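 note: run without ouabain in cells lacking the KCC2 cotransporter; slope of fluorescence scaled to its starting value between 10 and 20 s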
Numbers without * were called inactive; i = inactive; ? = inconclusive; / = not tested or not shown. Sampled rows, rich in hits. Any-hit rate of the full collection: about 4.1%.

SMILES	KCNK9 inh	hERG rescue	KCNQ1 inh	KCNK3 block	KCNQ1 pot	KCC2 mod	KCC2 sec1	KCC2 bumet counter	KCC2 secondary2	HEK293 Tl flux	KCC2 ouabain	HEK293 Tl flux2
CCCCn1c(-c2csc(CC)c2)n[nH]c1=S	i	-7.8	i	i	i	14.2*	0.012*	0.0539*	0.0341	0.0221*	0.0443*	0.0124*
O=C(O)c1ccccc1N/N=C\c1ccnc2ccccc12	i	-9.3	i	i	i	-2.14	/	/	/	/	/	/
O=C(C1CCN(S(=O)(=O)c2cccc3cccnc23)CC1)N1CCN(c2ccc(Cl)cc2)CC1	i	-0.8	i	i	i	-3.73*	0.00826	?	0.0308	0.00679	0.0207	0.0101
CC(=O)N1CCCc2cc(S(=O)(=O)N(C)Cc3ccccc3)ccc21	i	-1.9	i	i	i	-4.02*	0.00699	0.00649	0.0335	0.00455	?	0.0112
CCC(C)(C)n1nnnc1CN(Cc1cccs1)Cc1cc2cc(OC)ccc2[nH]c1=O	i	-21.6	i	i	i	/	/	/	/	/	/	/
COc1ccccc1C(=O)N1CCN(c2cccc(C(F)(F)F)c2)CC1	i	-5.0	i	i	i	-1.02	/	/	/	/	/	/
COc1ccccc1NC(=O)CCS(=O)(=O)c1cc2c(cc1Cl)NC(=O)CO2	i	-9.1	i	i	i	/	/	/	/	/	/	/
Cc1ccc2nc(N/C(=N/S(=O)(=O)c3cccs3)c3ccccc3Cl)sc2c1	i	-6.2	i	i	i	6.4*	0.00734	0.0229*	0.0318	0.0216*	?	0.0168*
Cc1cccc(NC(=O)c2cccc(N3C(=O)C4C5CCC(C5)C4C3=O)c2)c1C (stereo not drawn)	i	-11.7	i	i	i	6.2*	0.00748	0.0046	0.0294	0.00792	0.0192	0.0109
O=C(Nc1nc(-c2ccc(Cl)s2)cs1)c1ccco1	i	-14.2	i	i	i	0.237	/	/	/	/	/	/
CCOC(=S)N/C(=N\S(=O)(=O)c1ccc(C)cc1)c1ccccc1	i	2.5	i	i	i	/	?	0.0146*	0.0398	?	0.0278*	0.0114
CC(C)N1C(=O)CCC1C(=O)NC1CCCC1 (stereo not drawn)	i	-5.8	i	i	i	/	/	/	/	/	/	/
CCOC(=O)c1sc(NC(=O)CSc2nc(-c3ccco3)cc(C(F)(F)F)n2)c(C#N)c1C	i	-7.4	i	i	i	0.872	/	/	/	/	/	/
CCCn1nc(Oc2nc(NCC)nc(NC(C)C)n2)ccc1=O	i	-7.3	i	i	i	-4.38*	0.00904	0.00628	0.0347	0.00736	0.0219	0.0103
CC1Cc2ccccc2N1C(=O)CSc1nnc(CNc2ccccc2)o1 (stereo not drawn)	i	-13.1	i	i	i	/	0.00686	0.00464	0.0226*	0.00768	0.013*	0.0101
COc1ccc2c(c1)C(=O)[C@@H](O)[C@H](c1ccc(OC)c(Br)c1)O2	i	-4.8	i	i	i	5.96*	0.00841	0.0137*	0.0314	0.0198*	?	0.0108
CSc1ncc(C(=O)Nc2ccc(C(C)=O)cc2)c(-c2ccccc2)n1	i	-6.0	i	i	i	/	/	/	/	/	/	/
C=C1c2ccccc2NC(=S)N1Cc1ccc2c(c1)OCO2	i	-2.4	i	i	i	9.89*	0.00693	0.0197*	0.0316	0.0212*	0.0342*	0.0171*
O=C(c1cc(F)c(F)c(F)c1F)N1CCN(C(=O)C2CCCO2)CC1 (stereo not drawn)	/	/	/	i	/	/	/	/	/	/	/	/
CCOC(=O)C1=NN(C(=O)c2ccc(OC)cc2)C(O)(c2ccc(Cl)cc2)C1 (stereo not drawn)	i	39.9*	i	i	56*	65.5*	?	0.0932*	0.077*	0.0952*	0.0869*	0.0642*
O=c1c2ccccc2[nH]c(=S)n1Cc1ccc2c(c1)OCO2	i	-9.2	i	i	i	9.98*	?	0.0125*	0.0313	0.00983*	0.0187	0.0129*
Cc1cccnc1CN1CCN(C(=O)c2cc(COc3ccc4ncccc4c3)on2)CC1	i	-17.0	i	i	i	/	0.00852	0.0066	?	0.00745	0.0168*	0.0101
COc1ccc(NC(=O)c2cc(S(=O)(=O)Nc3ccc(OC)cc3)cs2)cc1	i	-12.9	i	i	i	-0.099	/	/	/	/	/	/
O=C(OCN1C(=O)c2ccccc2C1=O)c1cccc(OC(F)F)c1	i	-2.0	i	i	i	/	/	/	/	/	/	/
CC(C)c1c(C(=O)N/N=C/c2ccc(C(F)(F)F)cc2)nnn1-c1nonc1N	i	-2.0	i	i	i	/	/	/	/	/	/	/
O=C1CC(NS(=O)(=O)c2ccc([N+](=O)[O-])cc2)CN1c1cccc(F)c1 (stereo not drawn)	i	-14.7	i	i	i	/	/	/	/	/	/	/
CC(=O)N1N=C2c3ccccc3CCC2C1c1ccc(F)cc1 (stereo not drawn)	i	-1.9	i	i	i	-3.58*	0.00754	0.00527	0.034	?	0.0162*	0.0104

Source: PubChem (several laboratories)
